The source made the active and inactive calls. No cut-off for these calls is given here.
What was measured:
Type in all cases: functional
Histoplasma capsulatum [1] = assay: Antifungal activity against Histoplasma capsulatum Darling isolate 1098 at 40 ug/ml after 1 week (reference value: 12 mm); conditions: Darling isolate 1098, 168 h, read-out: DIZ
Histoplasma capsulatum [2] = assay: Antifungal activity against Histoplasma capsulatum Darling isolate 1106 at 1 ug/ml after 3 weeks (reference value: 31 mm); conditions: Darling isolate 1106, 504 h, read-out: DIZ
Histoplasma capsulatum [3] = assay: Antifungal activity against Histoplasma capsulatum Darling isolate 1098 at 60 ug/ml after 2 weeks (reference value: 21 mm); conditions: Darling isolate 1098, 336 h, read-out: DIZ
Blastomyces dermatitidis [4] = assay: Antifungal activity against Blastomyces dermatitidis Gilchrist & Stokes isolate 1107 at 20 ug/ml after 1 week (reference value: 20 mm)
How it was run: (§1)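 Mycelial phase grown on Sabouraud dextrose agar at 25°C. Agar pH was set to 6 before the test solution was added and was 5.0-5.5 after. Test solutions contained HOAc and Me2SO, and solvent and blank controls were included. Each quadrant was center-inoculated with a 2 × 2 mm piece of a 2-week-old mycelial culture. Colony diameter was measured weekly for 3 weeks and reported as total increments (mm). Duplicates were run.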

Blastomyces dermatitidis [5] = assay: Antifungal activity against Blastomyces dermatitidis Gilchrist & Stokes isolate 1099 at 100 ug/ml after 2 weeks (reference value: 27 mm)
Histoplasma capsulatum [6] = assay: Antifungal activity against Histoplasma capsulatum Darling isolate 1098 at 100 ug/ml after 3 weeks (reference value: 28 mm); conditions: Darling isolate 1098, 504 h, read-out: DIZ
Histoplasma capsulatum [7] = assay: Antifungal activity against Histoplasma capsulatum Darling isolate 1098 at 10 ug/ml after 1 week (reference value: 12 mm); conditions: Darling isolate 1098, 168 h, read-out: DIZ
Histoplasma capsulatum [8] = assay: Antifungal activity against Histoplasma capsulatum Darling isolate 1098 at 20 ug/ml after 2 weeks (reference value: 21 mm); conditions: Darling isolate 1098, 336 h, read-out: DIZ
Blastomyces dermatitidis [9] = assay: Antifungal activity against Blastomyces dermatitidis Gilchrist & Stokes isolate 1107 at 100 ug/ml after 3 weeks (reference value: 40 mm); conditions: Gilchrist & Stokes isolate 1107, 504 h, read-out: DIZ; how it was run: as §1
Histoplasma capsulatum [10] = assay: Antifungal activity against Histoplasma capsulatum Darling isolate 1098 at 40 ug/ml after 3 weeks (reference value: 28 mm); conditions: Darling isolate 1098, 504 h, read-out: DIZ
Blastomyces dermatitidis [11] = assay: Antifungal activity against Blastomyces dermatitidis Gilchrist & Stokes isolate 1099 at 60 ug/ml after 3 weeks (reference value: 34 mm); conditions: Gilchrist & Stokes isolate 1099, 504 h, read-out: DIZ; how it was run: as §1
Blastomyces dermatitidis [12] = assay: Antifungal activity against Blastomyces dermatitidis Gilchrist & Stokes isolate 1099 at 80 ug/ml after 3 weeks (reference value: 34 mm); conditions: Gilchrist & Stokes isolate 1099, 504 h, read-out: DIZ; how it was run: as §1
Blastomyces dermatitidis [13] = assay: Antifungal activity against Blastomyces dermatitidis Gilchrist & Stokes isolate 1099 at 1 ug/ml after 3 weeks (reference value: 34 mm); conditions: Gilchrist & Stokes isolate 1099, 504 h, read-out: DIZ; how it was run: as §1
Blastomyces dermatitidis [14] = assay: Antifungal activity against Blastomyces dermatitidis Gilchrist & Stokes isolate 1107 at 80 ug/ml after 2 weeks (reference value: 35 mm); conditions: Gilchrist & Stokes isolate 1107, 336 h, read-out: DIZ; how it was run: as §1
Histoplasma capsulatum [15] = assay: Antifungal activity against Histoplasma capsulatum Darling isolate 1106 at 60 ug/ml after 1 week (reference value: 14 mm); conditions: Darling isolate 1106, 168 h, read-out: DIZ
Blastomyces dermatitidis [16] = assay: Antifungal activity against Blastomyces dermatitidis Gilchrist & Stokes isolate 1107 at 40 ug/ml after 3 weeks (reference value: 40 mm); conditions: Gilchrist & Stokes isolate 1107, 504 h, read-out: DIZ; how it was run: as §1
Blastomyces dermatitidis [17] = assay: Antifungal activity against Blastomyces dermatitidis Gilchrist & Stokes isolate 1099 at 100 ug/ml after 1 week (reference value: 14 mm)
Blastomyces dermatitidis [18] = assay: Antifungal activity against Blastomyces dermatitidis Gilchrist & Stokes isolate 1099 at 20 ug/ml after 1 week (reference value: 14 mm); how it was run: as §1
Blastomyces dermatitidis [19] = assay: Antifungal activity against Blastomyces dermatitidis Gilchrist & Stokes isolate 1107 at 60 ug/ml after 2 weeks (reference value: 35 mm); conditions: Gilchrist & Stokes isolate 1107, 336 h, read-out: DIZ; how it was run: as §1
Blastomyces dermatitidis [20] = assay: Antifungal activity against Blastomyces dermatitidis Gilchrist & Stokes isolate 1099 at 40 ug/ml after 3 weeks (reference value: 34 mm); conditions: Gilchrist & Stokes isolate 1099, 504 h, read-out: DIZ; how it was run: as §1
Histoplasma capsulatum [21] = assay: Antifungal activity against Histoplasma capsulatum Darling isolate 1098 at 10 ug/ml after 3 weeks (reference value: 28 mm); conditions: Darling isolate 1098, 504 h, read-out: DIZ
Histoplasma capsulatum [22] = assay: Antifungal activity against Histoplasma capsulatum Darling isolate 1098 at 1 ug/ml after 3 weeks (reference value: 28 mm); conditions: Darling isolate 1098, 504 h, read-out: DIZ
Histoplasma capsulatum [23] = assay: Antifungal activity against Histoplasma capsulatum Darling isolate 1098 at 1 ug/ml after 2 weeks (reference value: 21 mm); conditions: Darling isolate 1098, 336 h, read-out: DIZ
Blastomyces dermatitidis [24] = assay: Antifungal activity against Blastomyces dermatitidis Gilchrist & Stokes isolate 1099 at 10 ug/ml after 3 weeks (reference value: 34 mm); conditions: Gilchrist & Stokes isolate 1099, 504 h, read-out: DIZ; how it was run: as §1
Histoplasma capsulatum [25] = assay: Antifungal activity against Histoplasma capsulatum Darling isolate 1098 at 60 ug/ml after 3 weeks (reference value: 28 mm); conditions: Darling isolate 1098, 504 h, read-out: DIZ
Histoplasma capsulatum [26] = assay: Antifungal activity against Histoplasma capsulatum Darling isolate 1106 at 80 ug/ml after 3 weeks (reference value: 31 mm); conditions: Darling isolate 1106, 504 h, read-out: DIZ
Histoplasma capsulatum [27] = assay: Antifungal activity against Histoplasma capsulatum Darling isolate 1106 at 10 ug/ml after 2 weeks (reference value: 25 mm); conditions: Darling isolate 1106, 336 h, read-out: DIZ
Blastomyces dermatitidis [28] = assay: Antifungal activity against Blastomyces dermatitidis Gilchrist & Stokes isolate 1107 at 80 ug/ml after 1 week (reference value: 20 mm)
Histoplasma capsulatum [29] = assay: Antifungal activity against Histoplasma capsulatum Darling isolate 1106 at 60 ug/ml after 2 weeks (reference value: 25 mm); conditions: Darling isolate 1106, 336 h, read-out: DIZ
Histoplasma capsulatum [30] = assay: Antifungal activity against Histoplasma capsulatum Darling isolate 1106 at 80 ug/ml after 2 weeks (reference value: 25 mm); conditions: Darling isolate 1106, 336 h, read-out: DIZ

C[C@@H]1[C@H](O)[C@@H](C)/C=C/C=C/C=C/C=C/C=C/C=C/C=C/[C@H](O[C@@H]2O[C@H](C)[C@@H](O)[C@H](N)[C@@H]2O)C[C@@H]2O[C@](O)(C[C@@H](O)C[C@@H](O)[C@H](O)CC[C@@H](O)C[C@@H](O)CC(=O)O[C@H]1C)C[C@H](O)[C@H]2C(=O)O [AMPHOTERICIN B]
zone of inhibition at 40 µg/mL (Histoplasma capsulatum [1]): 5 mm | zone of inhibition at 1 µg/mL (Histoplasma capsulatum [2]): 24 mm | zone of inhibition at 60 µg/mL (Histoplasma capsulatum [3]): 9 mm | Activity (Blastomyces dermatitidis [4]): inactive | Activity (Blastomyces dermatitidis [5]): Active | zone of inhibition at 100 µg/mL (Histoplasma capsulatum [6]): 14 mm | zone of inhibition at 10 µg/mL (Histoplasma capsulatum [7]): 8 mm | zone of inhibition at 20 µg/mL (Histoplasma capsulatum [8]): 12 mm | zone of inhibition at 100 µg/mL (Blastomyces dermatitidis [9]): 11 mm | zone of inhibition at 40 µg/mL (Histoplasma capsulatum [10]): 16 mm | zone of inhibition at 60 µg/mL (Blastomyces dermatitidis [11]): 4 mm | zone of inhibition at 80 µg/mL (Blastomyces dermatitidis [12]): 2 mm | zone of inhibition at 1 µg/mL (Blastomyces dermatitidis [13]): 19 mm | zone of inhibition at 80 µg/mL (Blastomyces dermatitidis [14]): 10 mm | zone of inhibition at 60 µg/mL (Histoplasma capsulatum [15]): 6 mm | zone of inhibition at 40 µg/mL (Blastomyces dermatitidis [16]): 13 mm | Activity (Blastomyces dermatitidis [17]): Active | Activity (Blastomyces dermatitidis [18]): Active | zone of inhibition at 60 µg/mL (Blastomyces dermatitidis [19]): 10 mm | zone of inhibition at 40 µg/mL (Blastomyces dermatitidis [20]): 4 mm | zone of inhibition at 10 µg/mL (Histoplasma capsulatum [21]): 19 mm | zone of inhibition at 1 µg/mL (Histoplasma capsulatum [22]): 28 mm | zone of inhibition at 1 µg/mL (Histoplasma capsulatum [23]): 19 mm | zone of inhibition at 10 µg/mL (Blastomyces dermatitidis [24]): 11 mm | zone of inhibition at 60 µg/mL (Histoplasma capsulatum [25]): 13 mm | zone of inhibition at 80 µg/mL (Histoplasma capsulatum [26]): 12 mm | zone of inhibition at 10 µg/mL (Histoplasma capsulatum [27]): 12 mm | Activity (Blastomyces dermatitidis [28]): inactive | zone of inhibition at 60 µg/mL (Histoplasma capsulatum [29]): 9 mm | zone of inhibition at 80 µg/mL (Histoplasma capsulatum [30]): 7 mm

Source: ChEMBL document CHEMBL3272198, “Preparation and in vitro antifungal activities of some quinolizidine derived hemiaminals and beta-tert-amino sulfides” (1976)
